ChEMBL document CHEMBL2069244 (Bioorg Med Chem Lett, 2012)
The source made the active and inactive calls. The rule behind the calls is not given here.

How the values were obtained:
Mus musculus [1] = experiment: Anticonvulsant activity in mouse assessed as protection against maximal electroshock-induced seizures at 100 mg/kg, ip after 0.25 hrs; assay type: functional, organism-based; design: dose 100 mg/kg
Method in brief: (§1)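 Mice dosed ip in 30% polyethylene glycol. Corneas pretreated with 1% tetracaine, then 60 Hz alternating current (50 mA) applied for 0.2 s via corneal electrodes. Protection means absence of the hindlimb tonic extensor component. Scored as number protected/number tested.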

Mus musculus [2] = experiment: Anticonvulsant activity in mouse assessed as protection against maximal electroshock-induced seizures at 30 mg/kg, ip after 0.5 hrs; assay type: functional, organism-based; design: dose 30 mg/kg; method in brief: as §1
Mus musculus [3] = experiment: Anticonvulsant activity in mouse assessed as protection against maximal electroshock-induced seizures at 100 mg/kg, ip after 1 hrs; assay type: functional, organism-based; design: dose 100 mg/kg; method in brief: as §1
Mus musculus [4] = experiment: Anticonvulsant activity in mouse assessed as protection against maximal electroshock-induced seizures at 100 mg/kg, ip after 2 hrs; assay type: functional, organism-based; design: dose 100 mg/kg; method in brief: as §1
Mus musculus [5] = experiment: Anticonvulsant activity in mouse assessed as protection against maximal electroshock-induced seizures at 100 mg/kg, ip after 4 hrs; assay type: functional, organism-based; design: dose 100 mg/kg; method in brief: as §1
Mus musculus [6] = experiment: Anticonvulsant activity in mouse assessed as protection against maximal electroshock-induced seizures at 100 mg/kg, ip after 6 hrs; assay type: functional, organism-based; design: dose 100 mg/kg; method in brief: as §1
Mus musculus [7] = experiment: Anticonvulsant activity in mouse assessed as protection against maximal electroshock-induced seizures at 100 mg/kg, ip after 0.5 hrs; assay type: functional, organism-based; design: dose 100 mg/kg; method in brief: as §1
Mus musculus [8] = experiment: Anticonvulsant activity in mouse assessed as protection against maximal electroshock-induced seizures at 300 mg/kg, ip after 0.5 hrs; assay type: functional, organism-based; design: dose 300 mg/kg; method in brief: as §1
Mus musculus [9] = experiment: Anticonvulsant activity in mouse assessed as protection against maximal electroshock-induced seizures at 300 mg/kg, ip after 4 hrs; assay type: functional, organism-based; design: dose 300 mg/kg; method in brief: as §1
Mus musculus [10] = experiment: Anticonvulsant activity in mouse assessed as protection against subcutaneous pentylenetetrazole-induced seizures at 30 mg/kg, ip after 0.5 hrs; assay type: functional, organism-based; design: dose 30 mg/kg
Mus musculus [11] = experiment: Anticonvulsant activity in mouse assessed as protection against subcutaneous pentylenetetrazole-induced seizures at 100 mg/kg, ip after 0.5 hrs; assay type: functional, organism-based; design: dose 100 mg/kg
Mus musculus [12] = experiment: Anticonvulsant activity in mouse assessed as protection against subcutaneous pentylenetetrazole-induced seizures at 300 mg/kg, ip after 0.5 hrs; assay type: functional, organism-based; design: dose 300 mg/kg
Mus musculus [13] = experiment: Anticonvulsant activity in mouse assessed as protection against subcutaneous pentylenetetrazole-induced seizures at 30 mg/kg, ip after 4 hrs; assay type: functional, organism-based; design: dose 30 mg/kg
Mus musculus [14] = experiment: Anticonvulsant activity in mouse assessed as protection against subcutaneous pentylenetetrazole-induced seizures at 100 mg/kg, ip after 4 hrs; assay type: functional, organism-based; design: dose 100 mg/kg
Mus musculus [15] = experiment: Anticonvulsant activity in mouse assessed as protection against subcutaneous pentylenetetrazole-induced seizures at 300 mg/kg, ip after 4 hrs; assay type: functional, organism-based; design: dose 300 mg/kg
Mus musculus [16] = experiment: Anticonvulsant activity in mouse assessed as protection against 32mA-induced seizure at 100 mg/kg, ip after 0.25 hrs by 6Hz psychomotor seizure test; assay type: functional, organism-based; design: dose 100 mg/kg
Method in brief: (§2)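 Mice dosed ip in 30% polyethylene glycol, then given a 6 Hz, 32 mA corneal stimulus. Animals lacking the minimal clonic phase and stereotyped automatistic behaviours count as protected. Data are number protected/number tested at each time after dosing.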

Mus musculus [17] = experiment: Anticonvulsant activity in mouse assessed as protection against 32mA-induced seizure at 100 mg/kg, ip after 0.5 hrs by 6Hz psychomotor seizure test; assay type: functional, organism-based; design: dose 100 mg/kg; method in brief: as §2
Mus musculus [18] = experiment: Anticonvulsant activity in mouse assessed as protection against 32mA-induced seizure at 100 mg/kg, ip after 1 hr by 6Hz psychomotor seizure test; assay type: functional, organism-based; design: dose 100 mg/kg; method in brief: as §2
Mus musculus [19] = experiment: Anticonvulsant activity in mouse assessed as protection against 32mA-induced seizure at 100 mg/kg, ip after 2 hrs by 6Hz psychomotor seizure test; assay type: functional, organism-based; design: dose 100 mg/kg; method in brief: as §2
Mus musculus [20] = experiment: Anticonvulsant activity in mouse assessed as protection against 32mA-induced seizure at 100 mg/kg, ip after 4 hrs by 6Hz psychomotor seizure test; assay type: functional, organism-based; design: dose 100 mg/kg; method in brief: as §2
Mus musculus [21] = experiment: Neurotoxicity in mouse at 30 mg/kg, ip after 0.5 hrs by 6Hz psychomotor seizure test; assay type: toxicity, organism-based; design: dose 30 mg/kg, route intraperitoneal; conditions: in vivo
Method in brief: (§3)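 Mice dosed ip in 30% polyethylene glycol and placed on a rotorod at 6 rpm. An animal is scored toxic if it falls off three times within 1 min.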

Mus musculus [22] = experiment: Neurotoxicity in mouse at 30 mg/kg, ip after 4 hrs by 6Hz psychomotor seizure test; assay type: toxicity, organism-based; design: dose 30 mg/kg, route intraperitoneal; conditions: in vivo; method in brief: as §3
Mus musculus [23] = experiment: Neurotoxicity in mouse at 100 mg/kg, ip after 0.25 hrs by 6Hz psychomotor seizure test; assay type: toxicity, organism-based; design: dose 100 mg/kg, route intraperitoneal; conditions: in vivo; method in brief: as §3
Mus musculus [24] = experiment: Neurotoxicity in mouse at 100 mg/kg, ip after 0.5 hrs by 6Hz psychomotor seizure test; assay type: toxicity, organism-based; design: dose 100 mg/kg, route intraperitoneal; conditions: in vivo; method in brief: as §3
Mus musculus [25] = experiment: Neurotoxicity in mouse at 100 mg/kg, ip after 1 hrs by 6Hz psychomotor seizure test; assay type: toxicity, organism-based; design: dose 100 mg/kg, route intraperitoneal; conditions: in vivo; method in brief: as §3
Mus musculus [26] = experiment: Neurotoxicity in mouse at 100 mg/kg, ip after 2 hrs by 6Hz psychomotor seizure test; assay type: toxicity, organism-based; design: dose 100 mg/kg, route intraperitoneal; conditions: in vivo; method in brief: as §3
Mus musculus [27] = experiment: Neurotoxicity in mouse at 100 mg/kg, ip after 4 hrs by 6Hz psychomotor seizure test; assay type: toxicity, organism-based; design: dose 100 mg/kg, route intraperitoneal; conditions: in vivo; method in brief: as §3
Mus musculus [28] = experiment: Neurotoxicity in mouse at 100 mg/kg, ip after 6 hrs by 6Hz psychomotor seizure test; assay type: toxicity, organism-based; design: dose 100 mg/kg, route intraperitoneal; conditions: in vivo; method in brief: as §3
Mus musculus [29] = experiment: Neurotoxicity in mouse at 300 mg/kg, ip after 0.5 hrs by 6Hz psychomotor seizure test; assay type: toxicity, organism-based; design: dose 300 mg/kg, route intraperitoneal; conditions: in vivo; method in brief: as §3
Mus musculus [30] = experiment: Neurotoxicity in mouse at 300 mg/kg, ip after 4 hrs by 6Hz psychomotor seizure test; assay type: toxicity, organism-based; design: dose 300 mg/kg, route intraperitoneal; conditions: in vivo; method in brief: as §3
Mus musculus [31] = experiment: Anticonvulsant activity in ip dosed mouse assessed as protection against 32mA-induced seizure measured after 0.25 to 0.5 hrs by 6Hz psychomotor seizure test
Mus musculus [32] = experiment: Anticonvulsant activity in mouse assessed as protection against maximal electroshock-induced seizures at 30 mg/kg, ip after 4 hrs; assay type: functional, organism-based; design: dose 30 mg/kg; method in brief: as §1
Mus musculus [33] = experiment: Anticonvulsant activity in mouse assessed as peak time to protect against electrically-induced seizure at 100 mg/kg, ip by 6Hz psychomotor seizure test; assay type: functional; conditions: route intraperitoneal; method in brief: as §2
Mus musculus [34] = experiment: Protective index, ratio of TD50 for neurotoxicity in ip dosed mouse to ED50 for anticonvulsant activity in mouse by 6Hz psychomotor seizure test; assay type: functional
Method in brief: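 Mice dosed ip in 30% polyethylene glycol. TD50 comes from rotorod toxicity at 6 rpm (three falls in 1 min). ED50 comes from 6 Hz, 32 mA seizure protection. Both are from probit analysis with 95% confidence intervals, and the index is TD50/ED50.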

| SMILES | Activity (Mus musculus [1]) | Activity (Mus musculus [2]) | Activity (Mus musculus [3]) | Activity (Mus musculus [5]) | Activity (Mus musculus [7]) | Activity (Mus musculus [8]) | Activity (Mus musculus [9]) | Activity (Mus musculus [10]) | Activity (Mus musculus [11]) | Activity (Mus musculus [12]) | Activity (Mus musculus [13]) | Activity (Mus musculus [14]) | Activity (Mus musculus [15]) | Activity (Mus musculus [24]) | Activity (Mus musculus [27]) | ED50 (Mus musculus [31]) [mg/kg] | Activity (Mus musculus [32]) | Time (Mus musculus [33]) [h] | Ratio TD50/ED50 (Mus musculus [34]) | also measured |
| --- | --- | --- | --- | --- | --- | --- | --- | --- | --- | --- | --- | --- | --- | --- | --- | --- | --- | --- | --- | --- |
| Cc1cc(C(O)C(F)(F)F)ccc1O (configuration not stated) | inactive | inactive | inactive | inactive | inactive | Active | Active | inactive | inactive | inactive | inactive | inactive | inactive | Non-toxic | Non-toxic | – | – | – | – | Activity (Mus musculus [4]): inactive; Activity (Mus musculus [6]): inactive; Activity (Mus musculus [16]): inactive; Activity (Mus musculus [17]): inactive; Activity (Mus musculus [18]): Active; Activity (Mus musculus [19]): inactive; Activity (Mus musculus [20]): inactive; Activity (Mus musculus [21]): Non-toxic; Activity (Mus musculus [22]): Non-toxic; Activity (Mus musculus [23]): Non-toxic; Activity (Mus musculus [25]): Non-toxic; Activity (Mus musculus [26]): Non-toxic; Activity (Mus musculus [28]): Non-toxic; Activity (Mus musculus [29]): Non-toxic; Activity (Mus musculus [30]): Non-toxic |
| CCC(C)c1cc(C(O)C(F)(F)F)cc(C(C)CC)c1O (configuration not stated) | – | – | – | – | – | – | – | – | – | – | – | – | – | – | – | 73 | – | – | – | – |
| CC(C)c1cc(C(O)C(F)(F)F)ccc1O (configuration not stated) | inactive | inactive | inactive | inactive | inactive | Active | Active | inactive | inactive | Active | inactive | inactive | Active | – | – | 84.1 | inactive | 0.25 | 1.9 | Activity (Mus musculus [4]): inactive; Activity (Mus musculus [6]): inactive |
| CC(C)c1cccc(C(C)C)c1O [PROPOFOL] | – | – | – | – | – | – | – | – | – | – | – | – | – | – | – | 38.6 | – | – | – | – |
| CCC(C)c1cc(C(O)C(F)(F)F)cc(Br)c1O (configuration not stated) | inactive | inactive | inactive | inactive | inactive | Active | inactive | inactive | inactive | inactive | inactive | inactive | inactive | – | – | – | inactive | 0.5 | 1.7 | – |
| CCCc1cc(C(O)C(F)(F)F)cc(Br)c1O (configuration not stated) | – | inactive | – | inactive | inactive | inactive | inactive | inactive | inactive | inactive | inactive | inactive | inactive | Non-toxic | Non-toxic | – | inactive | – | – | Activity (Mus musculus [23]): Non-toxic; Activity (Mus musculus [25]): Non-toxic; Activity (Mus musculus [26]): Non-toxic |
| CCc1cc(C(O)C(F)(F)F)ccc1O (configuration not stated) | – | inactive | – | inactive | inactive | inactive | inactive | inactive | inactive | inactive | inactive | inactive | inactive | Non-toxic | Non-toxic | – | inactive | – | – | Activity (Mus musculus [16]): inactive; Activity (Mus musculus [17]): inactive; Activity (Mus musculus [18]): inactive; Activity (Mus musculus [19]): inactive; Activity (Mus musculus [20]): inactive; Activity (Mus musculus [21]): Non-toxic; Activity (Mus musculus [22]): Non-toxic; Activity (Mus musculus [29]): Non-toxic; Activity (Mus musculus [30]): Non-toxic |
| CCC(C)c1cc(C(O)C(F)(F)F)ccc1O (configuration not stated) | – | inactive | – | inactive | inactive | Active | inactive | inactive | inactive | Active | inactive | inactive | inactive | – | – | 53.9 | inactive | 0.5 | 1.6 | – |
| CC(C)c1cc(C(O)C(F)(F)F)cc(Br)c1O (configuration not stated) | – | inactive | – | inactive | inactive | inactive | inactive | inactive | inactive | inactive | inactive | inactive | inactive | – | – | 112 | inactive | 0.5 | 3.6 | – |
